Laboratory results: ChEMBL document CHEMBL3797161, “Design, Synthesis, and Immunological Evaluation of Benzyloxyalkyl-Substituted 1,2,3-Triazolyl α-GalCer Analogues” (ACS Med Chem Lett, 2016)
Active and inactive are the calls of the source. The rule behind the calls is not given here.

What was measured:
[1] = Solubility of compound in DMSO at 10 to 1000 ng/ml; format: physicochemical
[2] = Cytotoxicity against Balb/c mouse splenocytes assessed as reduction in cell proliferation up to 1000 ng/ml after 48 hrs by MTT assay; format: cell-based; settings: splenocyte
Outline: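 Splenocytes from BALB/c mice were exposed to glycolipid at up to 1000 ng/mL for 48 h. Proliferation was read by MTT relative to untreated cells.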

[3] = species on record: Mus musculus; test: Binding affinity to CD1D in Balb/c mouse splenocytes assessed as increase in IL-2 production at 10 to 1000 ng/ml after 48 hrs by sandwich ELISA; format: cell-based
Outline: (§1)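 Splenocytes isolated from BALB/c mice were cultured in vitro with glycolipid (dissolved in DMSO) at 10, 100 or 1000 ng/mL for 48 h. IL-2, IL-4 and IFN-γ in the culture were measured by ELISA.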

[4] = species on record: Mus musculus; test: Binding affinity to CD1D in Balb/c mouse splenocytes assessed as increase in IFN-gamma production at 1000 ng/ml after 48 hrs by sandwich ELISA; format: cell-based
[5] = test system: T-cell; test: Binding affinity to CD1D in Balb/c mouse splenocytes assessed as T cell stimulation by measuring increase in cytokine expression after 48 hrs by sandwich ELISA; format: cell-based; outline: as §1
[6] = species on record: Mus musculus; test: Binding affinity to CD1D in Balb/c mouse splenocytes assessed as increase in IL-4 production at 10 to 1000 ng/ml after 48 hrs by sandwich ELISA; format: cell-based; outline: as §1
[7] = species on record: Mus musculus; test: Binding affinity to CD1D in Balb/c mouse splenocytes assessed as increase in IFN-gamma production at 10 to 1000 ng/ml after 48 hrs by sandwich ELISA; format: cell-based; outline: as §1
[8] = species on record: Mus musculus; test: Binding affinity to CD1D in Balb/c mouse splenocytes assessed as increase in IL-4 production at 1000 ng/ml at 2 hrs by sandwich ELISA; format: cell-based
Outline: (§2)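 For cytokine kinetics, BALB/c mouse splenocytes were treated in vitro with glycolipid at 1000 ng/mL. Culture supernatants were sampled at 2, 12 and 24 h, and IL-4 and IFN-γ were quantified.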

[9] = species on record: Mus musculus; test: Binding affinity to CD1D in Balb/c mouse splenocytes assessed as increase in IL-4 production at 1000 ng/ml up to 24 hrs by sandwich ELISA; format: cell-based; outline: as §2
[10] = species on record: Mus musculus; test: Binding affinity to CD1D in Balb/c mouse splenocytes assessed as increase in IFN-gamma production at 1000 ng/ml up to 12 hrs by sandwich ELISA; format: cell-based; outline: as §2
[11] = species on record: Mus musculus; test: Binding affinity to CD1D in Balb/c mouse splenocytes assessed as increase in IFN-gamma production at 1000 ng/ml at 24 hrs by sandwich ELISA; format: cell-based; outline: as §2
[12] = target: T1, Antigen-presenting glycoprotein CD1d (Homo sapiens) (UniProt P15813); test: Binding affinity to CD1D (unknown origin) assessed as increase in IL-2 production at 100 ng/ml preincubated for 16 hrs followed by Valpha-14 Vbeta-8.2 DN3A4-1.2(1.2) iNKT hybridoma cells addition to compound-CD1D mixture measured after 16 hrs by sandwich ELISA
T1 sequence (whole entry): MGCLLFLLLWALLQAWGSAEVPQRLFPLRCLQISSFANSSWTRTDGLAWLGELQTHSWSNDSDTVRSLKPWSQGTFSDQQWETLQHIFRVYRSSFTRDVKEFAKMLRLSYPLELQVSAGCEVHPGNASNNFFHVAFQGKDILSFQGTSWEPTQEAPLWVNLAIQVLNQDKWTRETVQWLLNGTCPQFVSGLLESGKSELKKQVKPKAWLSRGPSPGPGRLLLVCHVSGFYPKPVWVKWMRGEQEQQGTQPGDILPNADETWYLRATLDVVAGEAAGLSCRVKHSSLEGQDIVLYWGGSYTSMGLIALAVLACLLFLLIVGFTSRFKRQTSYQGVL
Outline: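 Glycolipid incubated with CD1d protein for 16 h, then exposed to Vα14 Vβ8.2 DN3A4–1.2 (1.2) iNKT hybridoma cells; IL-2 secreted into the medium quantified.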

[13] = test system: Mus musculus; test: Stimulation of IFN-gamma production in Balb/c mouse at 1 ug, iv after 2 to 48 hrs by sandwich ELISA; format: functional, organism-based
Outline: (§3)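 BALB/c mice received glycolipid intravenously, 1 μg per animal. IFN-γ and IL-4 expression was then measured in vivo.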

[14] = test system: Mus musculus; test: Stimulation of IL-4 production in Balb/c mouse at 1 ug, iv after 2 to 48 hrs by sandwich ELISA; format: functional, organism-based; outline: as §3

| SMILES | solubility [1] | Activity [3] | Activity [4] | Activity [6] | Activity [7] | Activity [8] | Activity [9] | Activity [10] | Activity [11] | Activity [12] | Activity [2] | Activity [5] | Activity [13] | Activity [14] |
| --- | --- | --- | --- | --- | --- | --- | --- | --- | --- | --- | --- | --- | --- | --- |
| CCCCCCCCCCCCCC[C@@H](O)[C@@H](O)[C@H](CO[C@H]1O[C@H](CO)[C@H](O)[C@H](O)[C@H]1O)n1cc(COCCCCOCc2ccccc2)nn1 | soluble | Active |  |  |  |  |  |  |  |  | Non-toxic | Dose-dependent effect |  |  |
| CCCCCCCCCCCCCC[C@@H](O)[C@@H](O)[C@H](CO[C@H]1O[C@H](CO)[C@H](O)[C@H](O)[C@H]1O)n1cc(COCCCCCCCCCCOCc2ccccc2)nn1 | soluble | Active |  |  |  |  |  |  |  |  | Non-toxic | Dose-dependent effect |  |  |
| CCCCCCCCCCCCCC[C@@H](O)[C@@H](O)[C@H](CO[C@H]1O[C@H](CO)[C@H](O)[C@H](O)[C@H]1O)n1cc(COCCOCc2ccccc2)nn1 | soluble | inactive |  |  |  |  |  |  |  |  | Non-toxic | Dose-dependent effect |  |  |
| CCCCCCCCCCCCCCCCCCCCCCCCCC(=O)N[C@@H](CO[C@H]1O[C@H](CO)[C@H](O)[C@H](O)[C@H]1O)[C@H](O)[C@H](O)CCCCCCCCCCCCCC [RGI-7000] |  | Active |  | Active | Active | Active | Active | Active | Active | Active | Non-toxic |  | Active | Active |
| CCCCCCCCCCCCCC[C@@H](O)[C@@H](O)[C@H](CO[C@H]1O[C@H](CO)[C@H](O)[C@H](O)[C@H]1O)n1cc(COCCCCCCCCCCCCOCCCCCCOCc2ccccc2)nn1 | soluble | Active |  | Active | Active | Active | inactive | inactive | Active | Active | Non-toxic | Dose-dependent effect | inactive | inactive |

Further lines, with some results ahead:

| solubility [1] | Activity [3] | Activity [4] | Activity [6] | Activity [7] | Activity [8] | Activity [9] | Activity [10] | Activity [11] | Activity [12] | SMILES | Activity [2] | Activity [5] | Activity [13] | Activity [14] |
| --- | --- | --- | --- | --- | --- | --- | --- | --- | --- | --- | --- | --- | --- | --- |
| soluble | Active | Active |  |  |  |  |  |  |  | CCCCCCCCCCCCCC[C@@H](O)[C@@H](O)[C@H](CO[C@H]1O[C@H](CO)[C@H](O)[C@H](O)[C@H]1O)n1cc(COCCCCCCCCCCCCOCCOCc2ccccc2)nn1 | Non-toxic | Dose-dependent effect |  |  |
| soluble | Active |  |  |  |  |  |  |  |  | CCCCCCCCCCCCCC[C@@H](O)[C@@H](O)[C@H](CO[C@H]1O[C@H](CO)[C@H](O)[C@H](O)[C@H]1O)n1cc(COCCCCCCCCCCCCOCc2ccccc2)nn1 | Non-toxic | Dose-dependent effect |  |  |
| soluble | Active |  |  |  |  |  |  |  |  | CCCCCCCCCCCCCC[C@@H](O)[C@@H](O)[C@H](CO[C@H]1O[C@H](CO)[C@H](O)[C@H](O)[C@H]1O)n1cc(COCCCCCCCCOCc2ccccc2)nn1 | Non-toxic | Dose-dependent effect | Active | Active |
| soluble | Active | Active |  |  |  |  |  |  |  | CCCCCCCCCCCCCC[C@@H](O)[C@@H](O)[C@H](CO[C@H]1O[C@H](CO)[C@H](O)[C@H](O)[C@H]1O)n1cc(COCCCCCCOCc2ccccc2)nn1 | Non-toxic | Dose-dependent effect |  |  |
| soluble | Active |  | Active | Active | Active | inactive | inactive | Active | Active | CCCCCCCCCCCCCC[C@@H](O)[C@@H](O)[C@H](CO[C@H]1O[C@H](CO)[C@H](O)[C@H](O)[C@H]1O)n1cc(COCCCCCCCCCCCCOCCCCOCc2ccccc2)nn1 | Non-toxic | Dose-dependent effect | inactive | inactive |
